Data published in PubChem BioAssay.
Calls of active or inactive are those of the source. Unless noted, the rule behind the calls is not given here.

Key:
[1] = target: Pantothenate synthetase (Mycobacterium tuberculosis (strain ATCC 25618 / H37Rv)) (UniProt P9WIL5); experiment: Coupled enzyme confirmation of inhibitors against recombinant Mtb PanC (AID 375); conditions: coupled enzyme assay; at 10 µM, stronger effect = higher value;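 note: 0% = full reaction with vehicle and 100% = no enzyme background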
[2] = Her2 expression decrease, cell viability multiplex – SKBR3 breast tumor cells, AlphaScreen, ATP viability, primary screen (AID 461;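 active = Her2 level under about 52% in both replicate screens, with viability over 70% of control, limit read from the data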;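 for Her2 level: lower value means less Her2 protein in the cells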;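 for viability: percent of carrier control wells set as 100% viability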); conditions: SKBR3 Her2 protein level, 18-24 h, measured here: SKBR3 viability, ATP luminescence, at 10 µM
[3] = target: Receptor tyrosine-protein kinase erbB-2 (Homo sapiens) (UniProt P04626); experiment: as above; conditions: 18-24 h, at 10 µM, stronger effect = lower value
[4] = reduced viability of SK-BR-3 breast cancer cells – cell-based, 24 h, human, pilot screen (AID 572;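 active = viability at or below 10% of carrier control in both of two separate runs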;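 note: compound exposure lasted between 18 and 24 h rather than exactly 24 h; 100% = carrier-treated control wells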); conditions: SK-BR-3 viability, CellTiter-Glo luminescence, at 10 µM, stronger effect = lower value
[5] = HUVEC growth inhibition – cell-based, human, primary screen (AID 575;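 active = viability at or below 30% in both replicate assays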;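 note: 100% = median of untreated cell wells with 0.1% DMSO on each plate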); conditions: HUVEC proliferation, CellTiter-Glo luminescence, 72 h; at 10 µM; stronger effect = lower value
In short: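 Test system – primary HUVEC, no more than 12 passages · Dosing – one dose, 10 µM final, 0.1% DMSO · Times – 72 h treatment at 37 °C · Measured by – ATP-based CellTiter-Glo luminescent read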

[6] = H69AR cell proliferation blockers – human, duplicate replicates, primary screen (AID 580;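 active = viability at or under a set limit in both replicates, limit being median viability minus 3 SD, cut at about 48% in these data, passing the limit was not always enough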;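 note: 100% = mean luminescence of untreated wells and 0% = no signal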); conditions: H69AR lung tumor cells viability, ATP luminescence, 72 h; at 10 µM; stronger effect = lower value
[7] = MRP1 drug-resistance reversers in H69AR cells – cell-based, doxorubicin co-treatment, pilot screen (AID 601;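 active = viability loss from added drug above about 55%, and viability with drug at most 40%, in both replicates, limit read from the data, passing the limit was not always enough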); conditions: CellTiter-Glo, 72 h, at 10 µM; for differential viability (reversal): stronger effect = higher value
[8] = yeast transport mutant growth inhibition pilot in 384-well plates, post-Golgi transport modulator project (AID 636; in the data active = inhibition above about 31%); conditions: absorbance 615 nm, about 18 h, stronger effect = higher value
[9] = growth suppression of yeast trafficking mutant, preliminary HTS, modulators of trafficking downstream of Golgi apparatus project, 1536-format plate, OD 615 nm (AID 637; in the data active = inhibition above about 30%); conditions: yeast transport mutant growth, absorbance 615 nm, 18 h; stronger effect = higher value
[10] = H69AR cells + 2 uM doxorubicin, measured here: viability with 2 uM doxorubicin, stronger effect = lower value
[11] = H69AR cells, compound alone cytotoxicity

Chain of Pantothenate synthetase (Mycobacterium tuberculosis (strain ATCC 25618 / H37Rv)) (P9WIL5 whole entry, looked up): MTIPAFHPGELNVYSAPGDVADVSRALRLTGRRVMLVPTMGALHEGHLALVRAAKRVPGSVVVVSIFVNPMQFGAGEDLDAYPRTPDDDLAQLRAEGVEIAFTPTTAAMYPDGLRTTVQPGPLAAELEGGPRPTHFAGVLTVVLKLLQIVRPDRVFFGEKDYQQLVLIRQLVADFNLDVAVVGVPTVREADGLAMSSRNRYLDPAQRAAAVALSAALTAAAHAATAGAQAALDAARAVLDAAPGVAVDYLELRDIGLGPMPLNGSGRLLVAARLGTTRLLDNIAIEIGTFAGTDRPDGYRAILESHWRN
Chain of Receptor tyrosine-protein kinase erbB-2 (Homo sapiens) (P04626 whole entry, looked up): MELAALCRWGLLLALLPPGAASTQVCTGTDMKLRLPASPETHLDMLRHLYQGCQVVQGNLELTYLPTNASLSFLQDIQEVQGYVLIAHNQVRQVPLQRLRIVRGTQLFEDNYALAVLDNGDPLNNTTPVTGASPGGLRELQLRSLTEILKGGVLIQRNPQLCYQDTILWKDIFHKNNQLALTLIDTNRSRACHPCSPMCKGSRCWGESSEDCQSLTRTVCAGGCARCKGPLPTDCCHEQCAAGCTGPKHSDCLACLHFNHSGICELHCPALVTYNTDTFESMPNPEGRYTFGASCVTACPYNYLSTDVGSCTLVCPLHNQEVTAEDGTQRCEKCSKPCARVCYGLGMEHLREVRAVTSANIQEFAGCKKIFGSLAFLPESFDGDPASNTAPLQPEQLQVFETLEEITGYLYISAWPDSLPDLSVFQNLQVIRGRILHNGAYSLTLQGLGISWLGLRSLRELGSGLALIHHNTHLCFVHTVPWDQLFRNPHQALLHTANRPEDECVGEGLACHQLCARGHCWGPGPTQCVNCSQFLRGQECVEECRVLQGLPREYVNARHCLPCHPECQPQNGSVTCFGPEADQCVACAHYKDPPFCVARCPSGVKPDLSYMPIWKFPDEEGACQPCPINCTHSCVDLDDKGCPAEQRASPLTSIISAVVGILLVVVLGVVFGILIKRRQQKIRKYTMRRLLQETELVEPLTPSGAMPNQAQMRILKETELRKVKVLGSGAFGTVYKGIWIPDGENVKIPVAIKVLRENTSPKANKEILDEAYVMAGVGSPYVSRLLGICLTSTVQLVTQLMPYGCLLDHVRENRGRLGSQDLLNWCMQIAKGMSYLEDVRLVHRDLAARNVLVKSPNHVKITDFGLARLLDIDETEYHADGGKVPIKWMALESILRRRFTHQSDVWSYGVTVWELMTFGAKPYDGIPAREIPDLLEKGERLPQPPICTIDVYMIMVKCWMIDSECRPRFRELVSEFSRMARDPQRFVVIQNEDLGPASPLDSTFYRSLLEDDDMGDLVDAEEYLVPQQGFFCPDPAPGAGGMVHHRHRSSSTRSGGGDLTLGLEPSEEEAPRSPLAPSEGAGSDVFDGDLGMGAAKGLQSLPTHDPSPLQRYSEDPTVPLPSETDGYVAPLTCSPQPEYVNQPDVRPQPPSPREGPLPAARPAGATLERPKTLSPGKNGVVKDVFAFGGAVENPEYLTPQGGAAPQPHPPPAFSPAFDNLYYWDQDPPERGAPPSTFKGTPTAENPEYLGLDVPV

Compound: Cc1ccc(S(=O)(=O)N2CCN(C(=O)N3CCOCC3)C2C)cc1 (centres undefined)
- inhibition [1]: 0% (inactive)

Compound: CC(c1ccccc1)N1C(=O)c2ccc(C(=O)NCc3ccco3)cc2C1=O (centres undefined)
- inhibition [1]: 1% (inactive)

Compound: CC(=O)[C@H]1CC[C@H]2[C@@H]3CC[C@H]4C[C@H](O)CC[C@]4(C)[C@H]3C(=O)C[C@]12C
- inhibition [1]: 0% (inactive)
- viability [2]: 112%
- Her2 level [3]: 108% (inactive)
- viability [4]: 112% (inactive)
- viability [5]: 118% (inactive)
- viability [6]: 104% (inactive)
- differential viability (reversal) ([7]; H69AR cells + 2 uM doxorubicin): 12.1% (inactive)
- viability [7, 10]: 92%
- viability [7, 11]: 104%

Compound: CCOC(=O)C1=C(C)Nc2nnnn2C1c1c[nH]c2ccccc12 (centres undefined)
- inhibition [1]: 3% (inactive)

Compound: COc1ccc2[nH]cc(CCN(C)C)c2c1
- inhibition [1]: 0% (inactive)
- viability [2]: 108%
- Her2 level [3]: 126% (inactive)
- viability [4]: 108% (inactive)
- viability [5]: 86.3% (inactive)
- viability [6]: 108% (inactive)
- differential viability (reversal) ([7]; H69AR cells + 2 uM doxorubicin): 8.63% (inactive)
- viability [7, 10]: 99.5%
- viability [7, 11]: 108%

Compound: COc1ccc(C(=O)N2CCCC2=O)cc1
- inhibition [1]: 10% (inactive)
- viability [2]: 110%
- Her2 level [3]: 94.5% (inactive)
- viability [4]: 110% (inactive)
- viability [5]: 119% (inactive)
- viability [6]: 103% (inactive)
- differential viability (reversal) ([7]; H69AR cells + 2 uM doxorubicin): 13.5% (inactive)
- viability [7, 10]: 89.1%
- viability [7, 11]: 103%

Compound: C[C@@]1(CO)[C@H](O)CC[C@@]2(C)[C@H]1CC[C@H]1C[C@@H]3C[C@@]12CC[C@]3(O)CO
- inhibition [1]: 0% (inactive)
- viability [2]: 108%
- Her2 level [3]: 81.5% (inactive)
- viability [4]: 108% (inactive)
- viability [5]: 49.2% (inactive)
- viability [6]: 80.6% (inactive)
- differential viability (reversal) ([7]; H69AR cells + 2 uM doxorubicin): -28.1% (inactive)
- viability [7, 10]: 109%
- viability [7, 11]: 80.6%

Compound: O=c1[nH]cnc2c1C1(CCCC1)Cc1ccccc1-2
- inhibition [1]: 0% (inactive)

Compound: CC1CC(C)CN(c2nc3c(c(=O)[nH]c(=O)n3C)n2CCCSc2nc3ccccc3s2)C1 (centres undefined)
- inhibition [1]: 7% (inactive)

Compound: COc1ccc(S(=O)(=O)N2CCOCC2)cc1C(=O)Nc1cc(C)on1
- inhibition [1]: 0% (inactive)

Compound: Cc1cnc(NC(=O)CSc2nnc(-c3ccccc3)n2Cc2ccccc2)s1
- inhibition [1]: 0% (inactive)

Compound: O=c1[nH]c2ccc(Br)cc2c(-c2ccccc2)c1N1CCOCC1
- inhibition [1]: 1% (inactive)

Compound: COc1ccc(OC)c([C@@H](O)[C@H](C)NC(C)(C)C)c1
- inhibition [1]: 6% (inactive)
- viability [2]: 100%
- Her2 level [3]: 120% (inactive)
- viability [4]: 100% (inactive)
- viability [5]: 92.3% (inactive)
- viability [6]: 97.5% (inactive)
- differential viability (reversal) ([7]; H69AR cells + 2 uM doxorubicin): -0.98% (inactive)
- viability [7, 10]: 98.5%
- viability [7, 11]: 97.5%

Compound: O=C(NC1(C(F)(F)F)Oc2ccc(Cl)cc2O1)N1CCC2(CC1)OCCO2 (centres undefined)
- inhibition [1]: 1% (inactive)
- viability [2]: 91.5%
- Her2 level [3]: 87.5% (inactive)
- viability [4]: 91.5% (inactive)
- viability [5]: 58.5% (inactive)
- viability [6]: 27.9% (active)
- differential viability (reversal) ([7]; H69AR cells + 2 uM doxorubicin): -23.8% (inactive)
- viability [7, 10]: 51.7%
- viability [7, 11]: 27.9%
- inhibition [8]: -2.47% (inactive)
- inhibition [9]: -5.56% (inactive)
